{"source": "ChEMBL document CHEMBL5653631", "about": "“A Potent and Selective ULK1 Inhibitor Suppresses Autophagy and Sensitizes Cancer Cells to Nutrient Stress” (iScience, 2018)", "key": {"[1]": {"biological_target": "SRSF protein kinase 3 (Homo sapiens) (UniProt Q9UPE1)", "sequence (Q9UPE1 whole entry)": "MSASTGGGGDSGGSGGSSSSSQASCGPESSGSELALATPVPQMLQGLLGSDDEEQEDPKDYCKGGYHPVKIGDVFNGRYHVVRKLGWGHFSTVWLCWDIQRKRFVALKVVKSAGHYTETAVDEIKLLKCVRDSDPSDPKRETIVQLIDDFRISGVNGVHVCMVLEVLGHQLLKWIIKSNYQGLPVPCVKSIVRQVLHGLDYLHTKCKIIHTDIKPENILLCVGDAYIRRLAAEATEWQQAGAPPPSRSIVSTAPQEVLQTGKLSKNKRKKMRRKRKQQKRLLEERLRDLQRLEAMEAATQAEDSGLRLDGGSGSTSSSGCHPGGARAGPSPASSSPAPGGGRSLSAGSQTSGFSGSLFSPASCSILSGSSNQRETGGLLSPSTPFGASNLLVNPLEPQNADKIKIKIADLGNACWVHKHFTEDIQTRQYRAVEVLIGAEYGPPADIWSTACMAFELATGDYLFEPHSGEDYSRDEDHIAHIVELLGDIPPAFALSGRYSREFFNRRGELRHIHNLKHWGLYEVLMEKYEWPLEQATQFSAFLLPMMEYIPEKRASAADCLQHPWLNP", "assay": "Inhibition of human recombinant MSSK1 at 40 nM related to control ULK1"}, "[2]": {"biological_target": "T1, Dual specificity tyrosine-phosphorylation-regulated kinase 3 (Homo sapiens) (UniProt O43781)", "T1 sequence (whole entry)": "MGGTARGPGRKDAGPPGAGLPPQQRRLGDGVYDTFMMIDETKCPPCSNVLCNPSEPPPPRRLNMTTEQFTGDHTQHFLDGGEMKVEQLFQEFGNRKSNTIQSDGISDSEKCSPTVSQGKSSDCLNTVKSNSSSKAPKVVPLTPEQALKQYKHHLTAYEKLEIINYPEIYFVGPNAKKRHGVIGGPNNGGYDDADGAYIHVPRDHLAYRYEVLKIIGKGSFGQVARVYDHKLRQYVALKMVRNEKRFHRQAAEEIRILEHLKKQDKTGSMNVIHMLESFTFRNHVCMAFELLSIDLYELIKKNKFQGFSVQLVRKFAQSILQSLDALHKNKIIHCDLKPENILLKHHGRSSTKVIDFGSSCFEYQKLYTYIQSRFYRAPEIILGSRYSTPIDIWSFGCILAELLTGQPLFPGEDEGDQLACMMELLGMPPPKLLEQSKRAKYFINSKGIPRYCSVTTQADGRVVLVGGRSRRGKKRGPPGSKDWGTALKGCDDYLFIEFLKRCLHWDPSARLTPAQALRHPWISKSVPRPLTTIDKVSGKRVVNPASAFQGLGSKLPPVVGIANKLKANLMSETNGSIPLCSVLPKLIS", "assay": "Inhibition of human recombinant DYRK3 at 40 nM related to control ULK1"}, "[3]": {"biological_target": "Serine/threonine-protein kinase/endoribonuclease IRE1 (Homo sapiens) (UniProt O75460)", "assay": "Inhibition of human recombinant IRE1 at 40 nM in presence of ATP by radiometric assay relative to control"}, "[4]": {"biological_target": "Serine/threonine-protein kinase Nek7 (Homo sapiens) (UniProt Q8TDX7)", "sequence (Q8TDX7 whole entry, looked up)": "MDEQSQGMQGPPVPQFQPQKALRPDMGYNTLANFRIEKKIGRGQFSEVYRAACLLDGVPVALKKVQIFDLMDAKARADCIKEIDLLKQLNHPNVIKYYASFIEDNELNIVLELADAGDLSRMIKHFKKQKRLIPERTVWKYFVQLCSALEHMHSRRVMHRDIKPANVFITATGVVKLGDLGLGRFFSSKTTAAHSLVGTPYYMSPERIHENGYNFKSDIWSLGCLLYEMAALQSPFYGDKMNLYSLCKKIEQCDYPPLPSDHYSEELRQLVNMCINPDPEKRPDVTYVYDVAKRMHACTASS", "assay": "Inhibition of human recombinant NEK7 at 40 nM related to control ULK1"}, "[5]": {"biological_target": "Tyrosine-protein kinase Fer (Homo sapiens) (UniProt P16591)", "sequence (P16591 whole entry, looked up)": "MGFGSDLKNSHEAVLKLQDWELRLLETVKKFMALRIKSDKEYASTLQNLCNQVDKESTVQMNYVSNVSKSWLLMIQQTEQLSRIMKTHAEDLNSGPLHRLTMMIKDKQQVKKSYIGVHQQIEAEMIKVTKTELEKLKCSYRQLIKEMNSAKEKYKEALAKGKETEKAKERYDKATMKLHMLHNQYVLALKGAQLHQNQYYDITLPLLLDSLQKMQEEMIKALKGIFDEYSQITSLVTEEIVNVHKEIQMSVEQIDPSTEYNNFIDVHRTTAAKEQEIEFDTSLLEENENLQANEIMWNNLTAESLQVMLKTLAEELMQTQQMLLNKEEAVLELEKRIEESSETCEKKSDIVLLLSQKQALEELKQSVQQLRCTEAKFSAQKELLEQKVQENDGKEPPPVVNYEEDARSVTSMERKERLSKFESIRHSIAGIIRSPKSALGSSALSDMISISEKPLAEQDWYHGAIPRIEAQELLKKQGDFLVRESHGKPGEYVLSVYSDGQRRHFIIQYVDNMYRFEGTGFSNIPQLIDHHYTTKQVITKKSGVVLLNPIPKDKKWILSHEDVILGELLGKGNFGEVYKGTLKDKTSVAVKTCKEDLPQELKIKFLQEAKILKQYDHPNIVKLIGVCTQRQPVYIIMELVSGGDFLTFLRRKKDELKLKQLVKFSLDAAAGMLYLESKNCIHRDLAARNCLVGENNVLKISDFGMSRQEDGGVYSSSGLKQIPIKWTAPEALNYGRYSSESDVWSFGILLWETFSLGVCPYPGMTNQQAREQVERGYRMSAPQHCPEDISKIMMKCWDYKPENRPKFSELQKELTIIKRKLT", "assay": "Inhibition of human recombinant FER at 40 nM in presence of ATP by radiometric assay relative to control"}, "[6]": {"biological_target": "Ribosomal protein S6 kinase alpha-6 (Homo sapiens) (UniProt Q9UK32)", "assay": "Inhibition of human recombinant RSK4 at 15 nM in presence of ATP by radiometric assay relative to control"}, "[7]": {"biological_target": "T2, Dual specificity protein kinase TTK (Homo sapiens) (UniProt P33981)", "T2 sequence (whole entry)": "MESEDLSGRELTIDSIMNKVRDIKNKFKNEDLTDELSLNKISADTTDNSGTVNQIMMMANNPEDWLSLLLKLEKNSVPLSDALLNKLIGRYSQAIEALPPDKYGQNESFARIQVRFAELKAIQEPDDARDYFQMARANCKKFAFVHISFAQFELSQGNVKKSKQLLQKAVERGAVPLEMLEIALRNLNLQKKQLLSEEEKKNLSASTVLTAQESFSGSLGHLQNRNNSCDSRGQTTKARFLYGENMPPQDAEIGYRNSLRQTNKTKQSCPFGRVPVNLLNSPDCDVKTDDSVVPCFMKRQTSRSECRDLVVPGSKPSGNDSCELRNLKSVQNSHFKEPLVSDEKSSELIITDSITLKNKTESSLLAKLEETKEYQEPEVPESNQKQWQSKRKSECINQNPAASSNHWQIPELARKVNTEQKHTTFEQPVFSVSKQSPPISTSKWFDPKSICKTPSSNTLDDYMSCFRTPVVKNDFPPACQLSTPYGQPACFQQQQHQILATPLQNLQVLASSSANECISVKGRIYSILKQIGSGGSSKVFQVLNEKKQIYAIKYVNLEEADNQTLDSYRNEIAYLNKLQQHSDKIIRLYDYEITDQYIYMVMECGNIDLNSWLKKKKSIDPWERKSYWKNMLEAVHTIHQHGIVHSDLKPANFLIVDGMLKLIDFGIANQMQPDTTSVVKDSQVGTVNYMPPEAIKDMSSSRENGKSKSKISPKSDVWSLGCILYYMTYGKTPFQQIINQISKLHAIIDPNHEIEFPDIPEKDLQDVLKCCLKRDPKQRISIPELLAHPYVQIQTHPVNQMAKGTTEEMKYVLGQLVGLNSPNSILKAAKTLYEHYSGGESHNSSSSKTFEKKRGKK", "assay": "Inhibition of human recombinant TTK at 15 nM in presence of ATP by radiometric assay relative to control"}, "[8]": {"biological_target": "Serine-protein kinase ATM (Homo sapiens) (UniProt Q13315)", "assay": "Inhibition of human recombinant ATM at 15 nM in presence of ATP by radiometric assay relative to control", "in_short": "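Panel of 327 recombinant human kinases, each assayed in vitro by radiometric activity assay in duplicate at a single inhibitor concentration per compound, chosen with reference to its ULK1 inhibition. Activity remaining was expressed as percent of vehicle control, and percent inhibition was calculated as 100 minus percent activity remaining.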"}, "[9]": {"biological_target": "Serine/threonine-protein kinase PAK 5 (Homo sapiens) (UniProt Q9P286)", "assay": "Inhibition of human recombinant PAK5 at 15 nM in presence of ATP by radiometric assay relative to control"}, "[10]": {"biological_target": "Ribosomal protein S6 kinase alpha-1 (Homo sapiens) (UniProt Q15418)", "assay": "Inhibition of human recombinant RSK1 at 15 nM related to control ULK1"}, "[11]": {"biological_target": "Dual specificity protein kinase CLK1 (Homo sapiens) (UniProt P49759)", "sequence (P49759 whole entry, looked up)": "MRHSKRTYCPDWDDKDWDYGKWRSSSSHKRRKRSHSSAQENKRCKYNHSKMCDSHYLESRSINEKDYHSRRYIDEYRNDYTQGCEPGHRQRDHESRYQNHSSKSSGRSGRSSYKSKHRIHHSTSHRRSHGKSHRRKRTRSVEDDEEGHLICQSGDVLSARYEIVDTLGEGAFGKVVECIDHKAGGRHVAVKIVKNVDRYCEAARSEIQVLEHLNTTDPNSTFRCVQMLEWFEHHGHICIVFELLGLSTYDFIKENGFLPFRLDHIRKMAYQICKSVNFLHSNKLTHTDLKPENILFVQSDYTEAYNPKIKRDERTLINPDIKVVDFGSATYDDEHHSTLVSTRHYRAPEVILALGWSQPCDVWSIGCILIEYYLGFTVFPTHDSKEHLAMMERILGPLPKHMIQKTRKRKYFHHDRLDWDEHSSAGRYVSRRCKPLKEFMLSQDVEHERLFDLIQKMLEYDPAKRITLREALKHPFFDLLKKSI", "assay": "Inhibition of human recombinant CLK1 at 15 nM in presence of ATP by radiometric assay relative to control"}, "[12]": {"biological_target": "Protein kinase C alpha type (Homo sapiens) (UniProt P17252)", "assay": "Inhibition of human recombinant PKCa at 500 nM related to control ULK1"}, "[13]": {"biological_target": "Serine/threonine-protein kinase MARK1 (Homo sapiens) (UniProt Q9P0L2)", "sequence (Q9P0L2 whole entry, looked up)": "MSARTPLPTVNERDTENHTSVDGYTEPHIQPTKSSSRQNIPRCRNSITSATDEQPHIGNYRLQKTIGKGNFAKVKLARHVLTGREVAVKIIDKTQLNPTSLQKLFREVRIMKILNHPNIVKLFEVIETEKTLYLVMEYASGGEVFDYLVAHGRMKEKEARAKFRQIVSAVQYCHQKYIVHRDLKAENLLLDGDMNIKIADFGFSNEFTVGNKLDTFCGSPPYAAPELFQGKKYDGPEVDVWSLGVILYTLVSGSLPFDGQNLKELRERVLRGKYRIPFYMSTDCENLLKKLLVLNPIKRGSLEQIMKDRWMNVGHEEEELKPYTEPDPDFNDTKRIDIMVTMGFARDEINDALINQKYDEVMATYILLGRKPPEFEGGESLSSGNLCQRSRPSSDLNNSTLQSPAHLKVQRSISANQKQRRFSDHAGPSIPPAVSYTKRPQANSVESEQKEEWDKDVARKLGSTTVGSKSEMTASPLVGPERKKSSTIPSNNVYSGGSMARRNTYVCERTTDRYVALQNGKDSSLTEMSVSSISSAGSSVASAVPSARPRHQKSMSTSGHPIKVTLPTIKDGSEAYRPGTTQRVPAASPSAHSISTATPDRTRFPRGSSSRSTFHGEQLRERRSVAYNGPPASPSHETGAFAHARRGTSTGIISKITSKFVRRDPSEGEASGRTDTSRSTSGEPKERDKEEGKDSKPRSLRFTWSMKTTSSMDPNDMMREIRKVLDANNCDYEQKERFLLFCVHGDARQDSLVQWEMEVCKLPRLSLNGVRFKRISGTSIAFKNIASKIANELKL", "assay": "Inhibition of human recombinant MARK1 at 500 nM related to control ULK1"}, "[14]": {"biological_target": "BDNF/NT-3 growth factors receptor (Homo sapiens) (UniProt Q16620)", "sequence (Q16620 32-822 limits assumed)": "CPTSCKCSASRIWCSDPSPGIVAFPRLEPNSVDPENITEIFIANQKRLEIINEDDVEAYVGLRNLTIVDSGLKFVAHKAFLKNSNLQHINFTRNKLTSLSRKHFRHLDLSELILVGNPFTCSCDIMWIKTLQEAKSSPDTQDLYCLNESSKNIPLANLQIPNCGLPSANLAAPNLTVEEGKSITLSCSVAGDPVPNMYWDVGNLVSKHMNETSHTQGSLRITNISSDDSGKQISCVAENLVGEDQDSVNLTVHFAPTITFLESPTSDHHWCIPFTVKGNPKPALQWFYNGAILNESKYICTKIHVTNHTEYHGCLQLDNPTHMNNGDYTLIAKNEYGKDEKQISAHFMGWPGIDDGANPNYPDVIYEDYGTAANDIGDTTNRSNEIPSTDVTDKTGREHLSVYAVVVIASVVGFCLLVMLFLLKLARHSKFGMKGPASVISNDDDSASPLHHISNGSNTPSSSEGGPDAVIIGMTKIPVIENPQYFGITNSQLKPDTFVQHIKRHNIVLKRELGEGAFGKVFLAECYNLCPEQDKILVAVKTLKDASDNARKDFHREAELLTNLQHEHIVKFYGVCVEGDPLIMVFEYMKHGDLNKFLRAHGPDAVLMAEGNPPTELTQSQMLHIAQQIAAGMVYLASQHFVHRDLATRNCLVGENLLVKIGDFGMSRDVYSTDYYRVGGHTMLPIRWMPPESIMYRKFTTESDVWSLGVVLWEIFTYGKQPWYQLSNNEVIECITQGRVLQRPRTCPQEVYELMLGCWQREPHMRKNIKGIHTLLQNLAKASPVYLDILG", "assay": "Inhibition of human recombinant TRKB at 500 nM in presence of ATP by radiometric assay relative to control"}, "[15]": {"biological_target": "Tyrosine-protein kinase Tec (Homo sapiens) (UniProt P42680)", "sequence (P42680 whole entry, looked up)": "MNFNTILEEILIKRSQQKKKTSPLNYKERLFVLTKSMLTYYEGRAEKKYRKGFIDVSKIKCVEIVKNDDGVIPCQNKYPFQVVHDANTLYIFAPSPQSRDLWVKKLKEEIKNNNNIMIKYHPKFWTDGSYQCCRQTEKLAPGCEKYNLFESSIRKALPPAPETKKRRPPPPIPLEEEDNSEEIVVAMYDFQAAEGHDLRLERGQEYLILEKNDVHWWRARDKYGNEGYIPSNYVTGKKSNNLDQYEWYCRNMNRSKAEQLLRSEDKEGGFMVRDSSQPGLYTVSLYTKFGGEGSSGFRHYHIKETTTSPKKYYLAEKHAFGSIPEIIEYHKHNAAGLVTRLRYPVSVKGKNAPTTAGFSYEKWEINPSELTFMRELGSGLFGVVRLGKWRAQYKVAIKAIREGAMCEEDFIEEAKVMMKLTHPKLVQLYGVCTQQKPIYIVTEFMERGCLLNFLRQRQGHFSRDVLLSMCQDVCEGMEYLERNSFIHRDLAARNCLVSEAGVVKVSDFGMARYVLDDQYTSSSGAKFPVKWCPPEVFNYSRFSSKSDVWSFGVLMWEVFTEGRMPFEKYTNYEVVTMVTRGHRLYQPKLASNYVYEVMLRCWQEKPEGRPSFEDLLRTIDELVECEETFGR", "assay": "Inhibition of human recombinant TEC at 500 nM related to control ULK1"}}, "data": [{"smiles": "O=C(N[C@@H](C1CC1)C(F)(F)F)c1cc(-c2cnn3cc(-c4ccc(F)cc4)cnc23)cs1", "values": [{"measurement": "fold change (FC)", "setting": "[1]", "result": 0.18}, {"measurement": "fold change (FC)", "setting": "[2]", "result": 0.41}, {"measurement": "inhibition", "setting": "[3]", "result": 0, "unit": "%"}, {"measurement": "fold change (FC)", "setting": "[4]", "result": 0}, {"measurement": "inhibition", "setting": "[5]", "result": 0, "unit": "%"}]}, {"smiles": "CC(C)[C@H](NC(=O)c1cc(-c2cnn3cc(-c4ccc(OCCN5CCCCC5)cc4)cnc23)cs1)C(F)(F)F", "values": [{"measurement": "inhibition", "setting": "[6]", "result": 0, "unit": "%"}, {"measurement": "inhibition", "setting": "[7]", "result": 22, "unit": "%"}, {"measurement": "inhibition", "setting": "[8]", "result": 6, "unit": "%"}, {"measurement": "inhibition", "setting": "[9]", "result": 0, "unit": "%"}, {"measurement": "fold change (FC)", "setting": "[10]", "result": 0.26}, {"measurement": "inhibition", "setting": "[11]", "result": 84, "unit": "%"}]}, {"smiles": "CNC(=O)c1ccccc1Oc1nc(Nc2cc(OC)c(OC)c(OC)c2)ncc1Br", "values": [{"measurement": "fold change (FC)", "setting": "[12]", "result": 0}, {"measurement": "fold change (FC)", "setting": "[13]", "result": 0.73}, {"measurement": "inhibition", "setting": "[14]", "result": 48, "unit": "%"}, {"measurement": "fold change (FC)", "setting": "[15]", "result": 0.03}]}]}
